Measured values taken from PMC9116722 (Cancer chemotherapy and pharmacology, 2022).

Assay: Adverse events
Assay type: in vivo, human
Outline: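 Patients with germline BRCA-mutated cancers, or BRCA-wildtype TNBC or platinum-refractory ovarian cancer, took oral drug continuously twice daily in 28-day cycles. There were nine dose levels from 50 to 500 mg BID under 3+3 escalation, run separately per cohort after the first DLT. Toxicities were graded by CTCAE v4.0, with DLTs assessed during cycle 1.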

SMILES: C[C@]1(c2nc3c(C(N)=O)cccc3[nH]2)CCCN1 [veliparib]
- Hypophosphatemia, Grade 2 (BRCAmut and BRCAwt combined): 4 (4) number of patients (%)
- Hypophosphatemia, Grade 3 (BRCAmut and BRCAwt combined): 2 (2) number of patients (%)
- Hypophosphatemia, Grade 4 (BRCAmut and BRCAwt combined): 0 (0) number of patients (%)
- Insomnia, Any Grade (BRCAmut and BRCAwt combined): 7 (7) number of patients (%)
- Insomnia, Grade 1 (BRCAmut and BRCAwt combined): 6 (6) number of patients (%)
- Insomnia, Grade 2 (BRCAmut and BRCAwt combined): 1 (1) number of patients (%)
- Insomnia, Grade 3 (BRCAmut and BRCAwt combined): 0 (0) number of patients (%)
- Insomnia, Grade 4 (BRCAmut and BRCAwt combined): 0 (0) number of patients (%)
- Lymphocyte count decreased, Any Grade (BRCAmut and BRCAwt combined): 37 (38) number of patients (%)
- Lymphocyte count decreased, Grade 1 (BRCAmut and BRCAwt combined): 7 (7) number of patients (%)
- Lymphocyte count decreased, Grade 2 (BRCAmut and BRCAwt combined): 15 (15) number of patients (%)
- Lymphocyte count decreased, Grade 3 (BRCAmut and BRCAwt combined): 14 (14) number of patients (%)
- Lymphocyte count decreased, Grade 4 (BRCAmut and BRCAwt combined): 1 (1) number of patients (%)
- Myalgia, Any Grade (BRCAmut and BRCAwt combined): 5 (5) number of patients (%)
- Myalgia, Grade 1 (BRCAmut and BRCAwt combined): 4 (4) number of patients (%)
- Myalgia, Grade 2 (BRCAmut and BRCAwt combined): 1 (1) number of patients (%)
- Myalgia, Grade 3 (BRCAmut and BRCAwt combined): 0 (0) number of patients (%)
- Myalgia, Grade 4 (BRCAmut and BRCAwt combined): 0 (0) number of patients (%)
- Nausea, Any Grade (BRCAmut and BRCAwt combined): 64 (65) number of patients (%)
- Nausea, Grade 1 (BRCAmut and BRCAwt combined): 42 (43) number of patients (%)
- Nausea, Grade 2 (BRCAmut and BRCAwt combined): 20 (20) number of patients (%)
- Nausea, Grade 3 (BRCAmut and BRCAwt combined): 2 (2) number of patients (%)
- Nausea, Grade 4 (BRCAmut and BRCAwt combined): 0 (0) number of patients (%)
- Neutrophil count decreased, Any Grade (BRCAmut and BRCAwt combined): 17 (17) number of patients (%)
- Neutrophil count decreased, Grade 1 (BRCAmut and BRCAwt combined): 13 (13) number of patients (%)
- Neutrophil count decreased, Grade 2 (BRCAmut and BRCAwt combined): 4 (4) number of patients (%)
- Neutrophil count decreased, Grade 3 (BRCAmut and BRCAwt combined): 0 (0) number of patients (%)
- Neutrophil count decreased, Grade 4 (BRCAmut and BRCAwt combined): 0 (0) number of patients (%)
- Platelet count decreased, Any Grade (BRCAmut and BRCAwt combined): 18 (18) number of patients (%)
- Platelet count decreased, Grade 1 (BRCAmut and BRCAwt combined): 14 (14) number of patients (%)
- Platelet count decreased, Grade 2 (BRCAmut and BRCAwt combined): 3 (3) number of patients (%)
- Platelet count decreased, Grade 3 (BRCAmut and BRCAwt combined): 0 (0) number of patients (%)
- Platelet count decreased, Grade 4 (BRCAmut and BRCAwt combined): 1 (1) number of patients (%)
- Vomiting, Any Grade (BRCAmut and BRCAwt combined): 32 (33) number of patients (%)
- Vomiting, Grade 1 (BRCAmut and BRCAwt combined): 25 (26) number of patients (%)
- Vomiting, Grade 2 (BRCAmut and BRCAwt combined): 7 (7) number of patients (%)
- White blood cell decreased, Any Grade (BRCAmut and BRCAwt combined): 27 (28) number of patients (%)
- White blood cell decreased, Grade 1 (BRCAmut and BRCAwt combined): 20 (20) number of patients (%)
- White blood cell decreased, Grade 2 (BRCAmut and BRCAwt combined): 7 (7) number of patients (%)
- White blood cell decreased, Grade 3 (BRCAmut and BRCAwt combined): 0 (0) number of patients (%)
- White blood cell decreased, Grade 4 (BRCAmut and BRCAwt combined): 0 (0) number of patients (%)
- grade 3/4 decreased lymphocyte count (BRCAmut group): 14%
- incidence of grade 3/4 toxicity (BRCAmut group): 24%
- Abdominal pain, Grade 3 (BRCAmut, DL1 50/50 mg AM/PM): 0 number of patients (%)
- Alkaline phosphatase increased, Grade 3 (BRCAmut, DL1 50/50 mg AM/PM): 1 (14) number of patients (%)
- Anemia, Grade 3 (BRCAmut, DL1 50/50 mg AM/PM): 0 number of patients (%)
- Anemia, Grade 4 (BRCAmut, DL1 50/50 mg AM/PM): 0 number of patients (%)
- Any Grade 3/4 toxicity (BRCAmut, DL1 50/50 mg AM/PM): 1 (14) number of patients (%)
- Any Grade 3 toxicity (BRCAmut, DL1 50/50 mg AM/PM): 1 (14) number of patients (%)
- Any Grade 4 toxicity (BRCAmut, DL1 50/50 mg AM/PM): 0 number of patients (%)
- Appendicitis, Grade 3 (BRCAmut, DL1 50/50 mg AM/PM): 0 number of patients (%)
- Aspartate aminotransferase increased, Grade 3 (BRCAmut, DL1 50/50 mg AM/PM): 1 (14) number of patients (%)
- Dehydration, Grade 3 (BRCAmut, DL1 50/50 mg AM/PM): 0 number of patients (%)
- Dyspnea, Grade 4 (BRCAmut, DL1 50/50 mg AM/PM): 0 number of patients (%)
- Fatigue, Grade 3 (BRCAmut, DL1 50/50 mg AM/PM): 0 number of patients (%)
- Headache, Grade 3 (BRCAmut, DL1 50/50 mg AM/PM): 0 number of patients (%)
- Hypophosphatemia, Grade 3 (BRCAmut, DL1 50/50 mg AM/PM): 0 number of patients (%)
- Lymphocyte count decreased, Grade 3 (BRCAmut, DL1 50/50 mg AM/PM): 0 number of patients (%)
- Lymphocyte count decreased, Grade 4 (BRCAmut, DL1 50/50 mg AM/PM): 0 number of patients (%)
- Nausea, Grade 3 (BRCAmut, DL1 50/50 mg AM/PM): 0 number of patients (%)
- Platelet count decreased, Grade 4 (BRCAmut, DL1 50/50 mg AM/PM): 0 number of patients (%)
- Thromboembolic event, Grade 3 (BRCAmut, DL1 50/50 mg AM/PM): 0 number of patients (%)
- Thromboembolic event, Grade 4 (BRCAmut, DL1 50/50 mg AM/PM): 0 number of patients (%)
- Urinary tract infection, Grade 3 (BRCAmut, DL1 50/50 mg AM/PM): 0 number of patients (%)
- Abdominal pain, Grade 3 (BRCAmut, DL2 100/50 mg AM/PM): 0 number of patients (%)
- Alkaline phosphatase increased, Grade 3 (BRCAmut, DL2 100/50 mg AM/PM): 0 number of patients (%)
- Anemia, Grade 3 (BRCAmut, DL2 100/50 mg AM/PM): 0 number of patients (%)
- Anemia, Grade 4 (BRCAmut, DL2 100/50 mg AM/PM): 0 number of patients (%)
- Any Grade 3/4 toxicity (BRCAmut, DL2 100/50 mg AM/PM): 1 (33) number of patients (%)
- Any Grade 3 toxicity (BRCAmut, DL2 100/50 mg AM/PM): 0 number of patients (%)
- Any Grade 4 toxicity (BRCAmut, DL2 100/50 mg AM/PM): 1 (33) number of patients (%)
- Appendicitis, Grade 3 (BRCAmut, DL2 100/50 mg AM/PM): 0 number of patients (%)
- Aspartate aminotransferase increased, Grade 3 (BRCAmut, DL2 100/50 mg AM/PM): 0 number of patients (%)
- Dehydration, Grade 3 (BRCAmut, DL2 100/50 mg AM/PM): 0 number of patients (%)
- Dyspnea, Grade 4 (BRCAmut, DL2 100/50 mg AM/PM): 0 number of patients (%)
- Fatigue, Grade 3 (BRCAmut, DL2 100/50 mg AM/PM): 0 number of patients (%)
- Headache, Grade 3 (BRCAmut, DL2 100/50 mg AM/PM): 0 number of patients (%)
- Hypophosphatemia, Grade 3 (BRCAmut, DL2 100/50 mg AM/PM): 0 number of patients (%)
- Lymphocyte count decreased, Grade 3 (BRCAmut, DL2 100/50 mg AM/PM): 0 number of patients (%)
- Lymphocyte count decreased, Grade 4 (BRCAmut, DL2 100/50 mg AM/PM): 0 number of patients (%)
- Nausea, Grade 3 (BRCAmut, DL2 100/50 mg AM/PM): 0 number of patients (%)
- Platelet count decreased, Grade 4 (BRCAmut, DL2 100/50 mg AM/PM): 0 number of patients (%)
- Thromboembolic event, Grade 3 (BRCAmut, DL2 100/50 mg AM/PM): 0 number of patients (%)
- Thromboembolic event, Grade 4 (BRCAmut, DL2 100/50 mg AM/PM): 1 (33) number of patients (%)
- Urinary tract infection, Grade 3 (BRCAmut, DL2 100/50 mg AM/PM): 0 number of patients (%)
- Abdominal pain, Grade 3 (BRCAmut, DL3 100/100 mg AM/PM): 0 number of patients (%)
- Alkaline phosphatase increased, Grade 3 (BRCAmut, DL3 100/100 mg AM/PM): 0 number of patients (%)
